ChEMBL document CHEMBL3779892, “Increasing the binding affinity of VEGFR-2 inhibitors by extending their hydrophobic interaction with the active site: Design, synthesis and biological evaluation of 1-substituted-4-(4-methoxybenzyl)phthalazine derivatives” (Eur J Med Chem, 2016)

Key:
Type in all cases: functional
[1] = Growth inhibition of human SNB75 cells at 10 uM after 48 hrs by sulforhodamine B assay; details: SNB-75, 48 h, read-out: GI
Summary of the method: (§1)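 Run at NCI on the 60-line panel. Cells grown in RPMI 1640 with 5% FBS and 2 mM L-glutamine, plated at 5000–40,000 cells/well by doubling time, and held 24 h at 37 °C before dosing. Drug (DMSO stock) given at a single final 10 µM in triplicate wells for 48 h. Adherent cells fixed with cold TCA (10% final), suspension cells with 16% TCA. SRB stain read at 515 nm. Percent growth from Tz, C and Ti.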

ACHN = experiment: Growth inhibition of human ACHN cells at 10 uM after 48 hrs by sulforhodamine B assay; details: read-out: GI; summary of the method: as §1
[2] = Growth inhibition of human SW620 cells at 10 uM after 48 hrs by sulforhodamine B assay; details: SW-620, 48 h, read-out: GI
Summary of the method: (§2)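 NCI-60 panel, adherent cells grown in RPMI 1640 with 5% FBS and 2 mM L-glutamine, plated at 5000–40,000 cells/well and preincubated 24 h at 37 °C, 5% CO2. 10 µM final compound from DMSO stock, triplicate wells, 48 h. Fixed with cold TCA (10% final, 60 min, 4 °C) and stained with 0.4% SRB. Absorbance read at 515 nm; growth calculated against time-zero and control wells.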

[3] = Growth inhibition of human DU145 cells at 10 uM after 48 hrs by sulforhodamine B assay; details: DU-145, 48 h, read-out: GI; summary of the method: as §1
NCI-H522 = experiment: Growth inhibition of human NCI-H522 cells at 10 uM after 48 hrs by sulforhodamine B assay; details: NCI-H522, 48 h, read-out: GI; summary of the method: as §1
MDA-MB-468 = experiment: Growth inhibition of human MDA-MB-468 cells at 10 uM after 48 hrs by sulforhodamine B assay; details: MDA-MB-468, 48 h, read-out: GI; summary of the method: as §1
[4] = Growth inhibition of human UACC257 cells at 10 uM after 48 hrs by sulforhodamine B assay; details: UACC-257, 48 h, read-out: GI; summary of the method: as §2
[5] = Growth inhibition of human PC3 cells at 10 uM after 48 hrs by sulforhodamine B assay; details: PC-3, 48 h, read-out: GI; summary of the method: as §1
[6] = Growth inhibition of human NCI-ADR-RES cells at 10 uM after 48 hrs by sulforhodamine B assay; details: read-out: GI; summary of the method: as §1
[7] = Growth inhibition of human HCC2998 cells at 10 uM after 48 hrs by sulforhodamine B assay; details: HCC 2998, 48 h, read-out: GI; summary of the method: as §1
SR = experiment: Growth inhibition of human SR cells at 10 uM after 48 hrs by sulforhodamine B assay; details: read-out: GI
Summary of the method: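 NCI-60 screen. Cells were grown in RPMI 1640 with 5% FBS and 2 mM L-glutamine, plated at 5000–40,000 cells/well and held 24 h at 37 °C, 5% CO2. Single 10 µM final dose from DMSO stock, triplicate wells, 48 h. Settled cells were fixed with 80% TCA (16% final) and stained with 0.4% SRB. Dye was solubilized in 10 mM Tris and read at 515 nm. Growth was calculated against time-zero and untreated wells.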

[8] = Growth inhibition of human OVCAR5 cells at 10 uM after 48 hrs by sulforhodamine B assay; details: OVCAR-5, 48 h, read-out: GI; summary of the method: as §1
[9] = Growth inhibition of human HCT15 cells at 10 uM after 48 hrs by sulforhodamine B assay; details: HCT-15, 48 h, read-out: GI; summary of the method: as §1
[10] = Growth inhibition of human Caki1 cells at 10 uM after 48 hrs by sulforhodamine B assay; details: CAKI-1, 48 h, read-out: GI; summary of the method: as §1
[11] = Growth inhibition of human LOXIMVI cells at 10 uM after 48 hrs by sulforhodamine B assay; details: LOX IMVI, read-out: GI; summary of the method: as §1
[12] = Growth inhibition of human Hs 578T cells at 10 uM after 48 hrs by sulforhodamine B assay; details: read-out: GI; summary of the method: as §1
SK-MEL-28 = experiment: Growth inhibition of human SK-MEL-28 cells at 10 uM after 48 hrs by sulforhodamine B assay; details: SK-MEL-28, 48 h, read-out: GI; summary of the method: as §1
NCI-H23 = experiment: Growth inhibition of human NCI-H23 cells at 10 uM after 48 hrs by sulforhodamine B assay; details: NCI-H23, 48 h, read-out: GI; summary of the method: as §1
MDA-MB-435 = experiment: Growth inhibition of human MDA-MB-435 cells at 10 uM after 48 hrs by sulforhodamine B assay; details: MDA-MB-435, 48 h, read-out: GI; summary of the method: as §1
[13] = Growth inhibition of human SF539 cells at 10 uM after 48 hrs by sulforhodamine B assay; details: SF-539, 48 h, read-out: GI; summary of the method: as §1
[14] = Growth inhibition of human RXF393 cells at 10 uM after 48 hrs by sulforhodamine B assay; details: RXF 393, 48 h, read-out: GI; summary of the method: as §1
NCI-H226 = experiment: Growth inhibition of human NCI-H226 cells at 10 uM after 48 hrs by sulforhodamine B assay; details: NCI-H226, 48 h, read-out: GI; summary of the method: as §1
NCI-H322M = experiment: Growth inhibition of human NCI-H322M cells at 10 uM after 48 hrs by sulforhodamine B assay; details: read-out: GI; summary of the method: as §1
SK-MEL-5 = experiment: Growth inhibition of human SK-MEL-5 cells at 10 uM after 48 hrs by sulforhodamine B assay; details: SK-MEL-5, 48 h, read-out: GI; summary of the method: as §1
M14 = experiment: Growth inhibition of human M14 cells at 10 uM after 48 hrs by sulforhodamine B assay; details: M14, 48 h, read-out: GI; summary of the method: as §1
[15] = Growth inhibition of human RPMI8226 cells at 10 uM after 48 hrs by sulforhodamine B assay; details: RPMI-8226, 48 h, read-out: GI; summary of the method: as §1
KM12 = experiment: Growth inhibition of human KM12 cells at 10 uM after 48 hrs by sulforhodamine B assay; details: KM12, 48 h, read-out: GI; summary of the method: as §1
[16] = Growth inhibition of human UACC62 cells at 10 uM after 48 hrs by sulforhodamine B assay; details: UACC-62, 48 h, read-out: GI; summary of the method: as §2
[17] = Growth inhibition of human SF268 cells at 10 uM after 48 hrs by sulforhodamine B assay; details: SF-268, 48 h, read-out: GI; summary of the method: as §1
[18] = Growth inhibition of human HOP92 cells at 10 uM after 48 hrs by sulforhodamine B assay; details: HOP-92, 48 h, read-out: GI; summary of the method: as §1
A549 = experiment: Growth inhibition of human A549 cells at 10 uM after 48 hrs by sulforhodamine B assay; details: A549, 48 h, read-out: GI; summary of the method: as §1
[19] = Growth inhibition of human HCT116 cells at 10 uM after 48 hrs by sulforhodamine B assay; details: HCT-116, 48 h, read-out: GI; summary of the method: as §1
[20] = Growth inhibition of human HOP62 cells at 10 uM after 48 hrs by sulforhodamine B assay; details: HOP-62, 48 h, read-out: GI; summary of the method: as §1
[21] = Growth inhibition of human SF295 cells at 10 uM after 48 hrs by sulforhodamine B assay; details: SF-295, 48 h, read-out: GI; summary of the method: as §1

SMILES	inhibition of growth at 10 µM [1]	inhibition of growth at 10 µM (ACHN)	inhibition of growth at 10 µM [2]	inhibition of growth at 10 µM [3]	inhibition of growth at 10 µM (NCI-H522)	inhibition of growth at 10 µM (MDA-MB-468)	inhibition of growth at 10 µM [4]	inhibition of growth at 10 µM [5]	inhibition of growth at 10 µM [6]	inhibition of growth at 10 µM [7]	inhibition of growth at 10 µM (SR)	inhibition of growth at 10 µM [8]	inhibition of growth at 10 µM [9]	inhibition of growth at 10 µM [10]	inhibition of growth at 10 µM [11]	inhibition of growth at 10 µM [12]	inhibition of growth at 10 µM (SK-MEL-28)	inhibition of growth at 10 µM (NCI-H23)	inhibition of growth at 10 µM (MDA-MB-435)	inhibition of growth at 10 µM [13]	other results
COc1ccc(Cc2nnc(Nc3ccc(C#N)cc3)c3ccccc23)cc1	< 30%	< 30%	< 30%	< 30%	< 30%	30%	< 30%	34%	< 30%	< 30%	< 30%	< 30%	< 30%	< 30%	< 30%	< 30%	< 30%	< 30%	< 30%	< 30%	inhibition of growth at 10 µM [14]: < 30%; inhibition of growth at 10 µM (NCI-H226): < 30%; inhibition of growth at 10 µM (NCI-H322M): < 30%; inhibition of growth at 10 µM (SK-MEL-5): < 30%; inhibition of growth at 10 µM (M14): < 30%; inhibition of growth at 10 µM [15]: < 30%; inhibition of growth at 10 µM (KM12): < 30%; inhibition of growth at 10 µM [16]: < 30%; inhibition of growth at 10 µM [17]: < 30%; inhibition of growth at 10 µM [18]: 36%; inhibition of growth at 10 µM (A549): < 30%; inhibition of growth at 10 µM [19]: < 30%; inhibition of growth at 10 µM [20]: < 30%; inhibition of growth at 10 µM [21]: < 30%
COc1ccc(Cc2nnc(Nc3ccc(NC(=O)Nc4ccccc4Cl)cc3)c3ccccc23)cc1	< 30%	< 30%	< 30%	< 30%	33%	< 30%	< 30%	< 30%	< 30%	< 30%	< 30%	< 30%	< 30%	< 30%	< 30%	< 30%	< 30%	< 30%	< 30%	< 30%	inhibition of growth at 10 µM [14]: 48%; inhibition of growth at 10 µM (NCI-H226): < 30%; inhibition of growth at 10 µM (NCI-H322M): < 30%; inhibition of growth at 10 µM (SK-MEL-5): < 30%; inhibition of growth at 10 µM (M14): < 30%; inhibition of growth at 10 µM [15]: 33%; inhibition of growth at 10 µM (KM12): < 30%; inhibition of growth at 10 µM [16]: < 30%; inhibition of growth at 10 µM [17]: < 30%; inhibition of growth at 10 µM [18]: < 30%; inhibition of growth at 10 µM (A549): < 30%; inhibition of growth at 10 µM [19]: < 30%; inhibition of growth at 10 µM [20]: < 30%; inhibition of growth at 10 µM [21]: < 30%
COc1ccc(Cc2nnc(Nc3cccc(C(F)(F)F)c3)c3ccccc23)cc1	< 30%	31%	< 30%	< 30%	45%	42%	< 30%	49%	40%	31%	52%	< 30%	41%	32%	< 30%	< 30%	< 30%	42%	< 30%	36%	inhibition of growth at 10 µM [14]: 34%; inhibition of growth at 10 µM (NCI-H226): 40%; inhibition of growth at 10 µM (NCI-H322M): < 30%; inhibition of growth at 10 µM (SK-MEL-5): < 30%; inhibition of growth at 10 µM (M14): < 30%; inhibition of growth at 10 µM [15]: 87%; inhibition of growth at 10 µM (KM12): 40%; inhibition of growth at 10 µM [16]: 42%; inhibition of growth at 10 µM [17]: < 30%; inhibition of growth at 10 µM [18]: 63%; inhibition of growth at 10 µM (A549): 57%; inhibition of growth at 10 µM [19]: 56%; inhibition of growth at 10 µM [20]: < 30%; inhibition of growth at 10 µM [21]: 38%
COc1ccc(Cc2nnc(Nc3ccc(NC(=O)Nc4cccc(C(F)(F)F)c4)cc3)c3ccccc23)cc1	31%	41%	< 30%	< 30%	56%	< 30%	< 30%	36%	< 30%	< 30%	34%	< 30%	< 30%	< 30%	< 30%	34%	< 30%	< 30%	< 30%	< 30%	inhibition of growth at 10 µM [14]: 50%; inhibition of growth at 10 µM (NCI-H226): < 30%; inhibition of growth at 10 µM (NCI-H322M): < 30%; inhibition of growth at 10 µM (SK-MEL-5): < 30%; inhibition of growth at 10 µM (M14): 30%; inhibition of growth at 10 µM [15]: 42%; inhibition of growth at 10 µM (KM12): 36%; inhibition of growth at 10 µM [16]: < 30%; inhibition of growth at 10 µM [17]: < 30%; inhibition of growth at 10 µM [18]: < 30%; inhibition of growth at 10 µM (A549): 35%; inhibition of growth at 10 µM [19]: 42%; inhibition of growth at 10 µM [20]: < 30%; inhibition of growth at 10 µM [21]: < 30%
